Compound activity (PubChem BioAssay)
PLCb3 inh – human PLC-beta3 inhibitors, primary screen, biochemical, fluorescence | inhibition, % at 12.2 µM | Purified PLC-beta3, fluorogenic substrate | 1-phosphatidylinositol 4,5-bisphosphate phosphodiesterase beta-3 (Homo sapiens), Q01970 | AID 720704, 2013 | actives 0.18% (n = 370,000); in the data active = inhibition above about 11%;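 also: 0% = median of compound wells on plate and 100% = full blocker control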
Target sequence (Q01970 whole entry, looked up): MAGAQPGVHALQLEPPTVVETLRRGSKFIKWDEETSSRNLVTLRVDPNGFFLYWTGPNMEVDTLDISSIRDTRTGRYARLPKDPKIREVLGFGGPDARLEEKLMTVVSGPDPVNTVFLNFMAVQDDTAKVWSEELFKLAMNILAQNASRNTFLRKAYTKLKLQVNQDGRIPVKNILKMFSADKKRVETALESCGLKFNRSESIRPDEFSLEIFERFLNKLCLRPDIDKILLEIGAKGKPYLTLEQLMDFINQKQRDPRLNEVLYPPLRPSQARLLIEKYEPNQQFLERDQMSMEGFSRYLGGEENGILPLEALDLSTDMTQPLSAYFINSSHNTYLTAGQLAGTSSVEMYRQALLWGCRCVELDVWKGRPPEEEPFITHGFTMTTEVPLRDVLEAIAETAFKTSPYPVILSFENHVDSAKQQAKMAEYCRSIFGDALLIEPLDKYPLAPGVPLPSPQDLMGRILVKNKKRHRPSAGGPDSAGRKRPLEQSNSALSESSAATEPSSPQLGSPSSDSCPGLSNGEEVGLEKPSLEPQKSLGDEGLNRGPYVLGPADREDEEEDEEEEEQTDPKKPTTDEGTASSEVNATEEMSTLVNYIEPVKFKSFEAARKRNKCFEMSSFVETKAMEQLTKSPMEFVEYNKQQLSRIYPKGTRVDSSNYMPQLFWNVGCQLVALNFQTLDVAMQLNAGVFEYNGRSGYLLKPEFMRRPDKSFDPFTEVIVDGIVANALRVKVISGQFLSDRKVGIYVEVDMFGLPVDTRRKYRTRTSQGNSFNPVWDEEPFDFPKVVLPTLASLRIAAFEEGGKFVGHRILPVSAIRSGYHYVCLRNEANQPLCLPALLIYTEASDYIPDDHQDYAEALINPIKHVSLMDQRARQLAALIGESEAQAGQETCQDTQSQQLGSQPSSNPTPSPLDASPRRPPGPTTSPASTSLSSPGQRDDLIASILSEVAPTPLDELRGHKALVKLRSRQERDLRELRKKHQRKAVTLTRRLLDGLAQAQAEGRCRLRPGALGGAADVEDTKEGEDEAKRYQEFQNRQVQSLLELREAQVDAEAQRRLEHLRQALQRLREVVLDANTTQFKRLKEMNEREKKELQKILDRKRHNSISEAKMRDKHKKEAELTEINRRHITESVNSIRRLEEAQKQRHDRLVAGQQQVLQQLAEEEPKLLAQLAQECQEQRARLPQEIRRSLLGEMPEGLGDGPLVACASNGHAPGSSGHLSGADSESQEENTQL
DDE Tn7 FP inh – inhibitors of Tn7 peptide binding to fibrin DD(E), primary screen, biochemical, fluorescence polarization, human fibrin, Tn7 probe. Fibrinogen beta chain (Homo sapiens), P02675. FP displacement of FITC-Tn7 peptide from fibrin DD(E); 0% = median of compound wells per plate. inhibition, % at 8.3 µM. actives 0.13% (n = 370,000). AID 720508, 2013;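 active = inhibition above the mean of compounds falling within the control limits plus 3 SD of them, cut at about 14% in these data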;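 also: 0% = plate median of compound wells and 100% = 10 µM Aha-Tn7 peptide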
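Test system – human fibrin DD(E) · Times – 10 min preincubation, 3 h with tracer, room temperature · Detection – fluorescence polarization of the labelled Tn7 tracer · Measure – percent inhibition normalized to high-control wells · Benchmarks – high control wells with 10 µM unlabelled Aha-Tn7 peptide (full inhibition) · Repeats – singlicate testing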
proKLK7 act – proKLK7 zymogen activators, primary screen, biochemical, fluorescence intensity. purified proKLK7, EDANS-DABCYL substrate fluorescence; 100% is mature enzyme control, 0% vehicle. Kallikrein-7 (Homo sapiens), P49862. activation, % at 7 µM. AID 652039, 2013. actives 0.9% (n = 370,000);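 active = activation above the mean of all tested compounds plus 3 SD, computed per campaign excluding outliers beyond control limits, cut at about 13% in these data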
PLC-gamma1 inh – PLC-gamma1 enzyme inhibitors, primary screen, biochemical, fluorescence, purified enzyme; 1-phosphatidylinositol 4,5-bisphosphate phosphodiesterase gamma-1 (Homo sapiens), P19174; fluorogenic substrate; inhibition, % at 12.2 µM; actives 0.84% (n = 370,000); AID 720700, 2013; in the data active = inhibition above about 9.5%
CendR NRP1 mod – modulators of CendR peptide binding to NRP-1, primary screen, biochemical, fluorescence polarization, uHTS | inhibition, % at 25 µM | FAM-RPARPAR peptide binding to NRP-1 | AID 602438, 2012 | Neuropilin-1 (Homo sapiens), O14786 | actives 0.85% (n = 360,000);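 active = inhibition or corrected inhibition above about 18%, plus a signal ratio from 0.5 to 1.5, limit read from the data, passing the limit was not always enough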
DDE Tn6 FP inh – inhibitors of Tn6 peptide binding to fibrin DD(E), primary screen, biochemical, fluorescence polarization, human fibrin, Tn6 probe | Fibrinogen beta chain (Homo sapiens), P02675 | Fibrin DD(E) TRITC-Tn6 fluorescence polarization displacement | inhibition, % at 8.3 µM | actives 0.21% (n = 370,000);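 active = inhibition above a per-campaign cutoff: mean of compounds within control limits plus 3 SD, cut at about 15% in these data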;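 also: 0% = median of all compound wells on the plate and 100% = blocking peptide control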
Numbers without * were called inactive; nt = not tested or not shown. Shown are actives, neighbours in structure and some others; about 3% of the full set was active somewhere.

SMILES	PLCb3 inh	DDE Tn7 FP inh	proKLK7 act	PLC-gamma1 inh	CendR NRP1 mod	DDE Tn6 FP inh
Cc1onc(-c2ccccc2)c1C(=O)N1CCCCCC1	-5.2	-6.0	0.1	3.4	4.0	-1.2
Cc1ccc(S(=O)(=O)N2c3ccc(S(N)(=O)=O)cc3CC2C)cc1 (stereo unspecified)	2.4	5.9	-0.5	0.0	22.2*	-4.0
CC(=O)Nc1ccc(S(=O)(=O)NCCC(=O)NCCCc2ccccc2)cc1	-2.0	-5.9	0.1	0.5	22.4*	8.1
N#Cc1ccc(S(=O)(=O)N2CCCc3nc(-c4ccc(F)cc4)ccc32)cc1	-8.1	3.2	0.8	-5.8	nt	-2.4
CCOC(=O)[C@@]12CCCC3=C1N(CCC3)C(=O)[C@H]2CC(=O)NCc1ccc(C)o1	-0.4	1.0	-0.2	-0.6	nt	2.0
COc1cccc(CNC2CCC23CCC(C)CC3)c1 (stereo unspecified)	0.1	0.3	nt	2.0	nt	-0.8
Cc1ccc(OCC(=O)c2cc(C)c(C)cc2C)c([N+](=O)[O-])n1	-13.2	3.3	-0.1	-7.4	-14.5	1.6
O=C(NCc1cccs1)c1ccc(Cl)c(S(=O)(=O)N2CCOCC2)c1	6.2	-7.1	0.0	4.5	30.8*	-2.4
COC(=O)C[C@H]1CC[C@H]2[C@H](COc3ccc(NS(=O)(=O)c4ccccc4C)cc3C(=O)N2C)O1	1.2	-11.9	0.5	0.7	nt	3.3
Cc1ccc(-c2nnn(CC(=O)N(c3cccc(O)c3)C(C(=O)NC(C)(C)C)c3cccs3)n2)o1 (stereo unspecified)	nt	nt	nt	nt	-11.6	nt
CCSc1nc2c(c(=O)[nH]1)C(c1ccccn1)C1=C(CC(C)(C)CC1=O)N2 (stereo unspecified)	-324.0	-0.1	32.1*	-246.8	3.7	-2.0
CCCCCC(=O)NC1CCCCN(C)C1=O (stereo unspecified)	2.4	5.7	-0.6	-0.8	nt	-5.5
CC(=O)c1cccc(NC(=O)Nc2ccccc2)c1	-2.4	-0.4	0.2	3.4	-13.0	4.4
CCO[C@@H]1c2c(ccc3ccc(=O)oc23)OC(C)(C)[C@@H]1O	-40.4	-7.2	1.6	-29.3	31.5*	-0.9
O=C(NCc1cccnc1)[C@@H]1CC=C[C@@H]2CCN(Cc3ccccc3)C(=O)[C@@H]21	1.4	6.7	-0.7	-0.5	32.4*	-0.1
O=S(=O)(Nc1cccc(-c2cn3ccsc3n2)c1)c1ccc(F)cc1	-0.2	11.5	0.3	-0.4	4.8	2.0
CCOC1=C2[C@@H](CN(S(=O)(=O)c3ccccc3C)[C@H]2c2ccc(Cl)cc2)[C@H]2C(=O)N(c3ccccc3)C(=O)[C@H]2C1	0.0	4.0	-0.8	1.8	22.2*	-6.2
NNc1ncnc2c1cnn2-c1ccccc1	-15.4	-2.1	-0.4	-9.4	28.1*	7.8
CC(C)(C)OC(=O)C[C@H]1C/C=C\C[C@@H](CC(=O)N[C@@H](CO)Cc2ccccc2)C(=O)NCCOC1=O	0.0	4.6	0.6	-0.6	35.9*	1.4
CC(=O)N(C(C)=O)c1c(C#N)c(C)n(-c2ccccc2)c1C(=O)c1ccccc1	-2.1	5.5	0.9	1.9	9.8	4.0
CCCCCn1nnnc1C1(C)CCCCC(=O)N1Cc1ccco1 (stereo unspecified)	-0.6	3.8	-0.1	1.3	nt	0.5
COC(=O)c1[nH]c2cc(OC)ccc2c1NC(=O)c1ccc2c(c1)OCO2	-39.0	0.1	-3.4	-25.0	20.7*	-14.0
COC(=O)C1CN(Cc2cn(Cc3ccc(C)cc3)nn2)CCS(=O)(=O)N1Cc1ccc(Cl)cc1 (stereo unspecified)	-0.8	-4.5	-1.0	3.6	nt	9.8
O=C(OCn1nnc2ccccc2c1=O)c1ccc(S(=O)(=O)N2CCOCC2)cc1	nt	nt	nt	nt	-12.3	nt
COc1cc(C#N)ccc1OC(=O)Cc1cc(OC)c(OC)c(OC)c1	-10.6	8.1	0.2	-2.1	24.7*	-2.3
SMILES	PLCb3 inh	DDE Tn7 FP inh	proKLK7 act	PLC-gamma1 inh	CendR NRP1 mod	DDE Tn6 FP inh
CC(C)CC(=O)N1CCN(c2ccc([N+](=O)[O-])c(NCc3ccccc3)c2)CC1	8.3	1.7	0.6	12.9*	7.0	0.1
CC[n+]1ccc(/C=C/c2ccc(N(C)C)cc2)c2ccccc21	-4.2	-4.5	-0.4	2.5	-12.1	39.4*
CN(C)[C@H]1CCN(c2ccc3c(c2)O[C@H]2CCN(C2)S3(=O)=O)C1	-4.5	2.1	-0.2	-1.9	nt	0.0
O=[N+]([O-])c1ccc(Nc2nc(NC3CCCCC3)nc(N3CCCC3)n2)cc1	-0.5	1.1	-0.4	1.7	39.2*	-3.3
COCCn1c(SCC(=O)Nc2ccccc2)nc2c1c(=O)[nH]c(=O)n2C	2.5	0.2	-0.9	9.8*	-2.5	-2.6
COC(=O)[C@H](CC(C)C)N1Cc2nnn(Cc3ccccc3)c2-c2cc(F)ccc2S1(=O)=O	2.9	-4.5	0.4	1.6	nt	0.6
O=C(Cc1ccc(Br)cc1)N1CCN(c2ccc(F)cc2)CC1	0.6	-2.4	-0.2	3.9	22.8*	-3.1
C=CCN1C(=O)[C@@H](CC(=O)NCc2cccc(C(F)(F)F)c2)[C@]2(C(=O)OCC)CCCCC/C=C/12	-2.5	-4.9	0.0	-1.0	nt	-4.0
O=C(N/N=C/c1ccc2c(c1)OCO2)c1cc(-c2ccccc2)nc2ccccc12	-23.8	2.8	-4.5	-14.5	26.2*	1.3
CC(C)N1CCCCC(NC(=O)c2ccc(-c3ccccc3)cc2)C1=O (stereo unspecified)	0.2	-1.4	-0.4	2.0	nt	-0.5
COC(=O)[C@]12C[C@H](CC(=O)NCc3cccs3)C(=O)N(Cc3ccccc3)C1=C[C@H](COCc1ccccc1)O[C@@H]2C	-0.2	1.7	0.7	1.4	nt	1.1
COCCCNC(=O)C[C@H]1C[C@H](C(=O)N2CCCCC2)[C@@]2(CCc3ccccc3)c3[nH]c4ccc(Cl)cc4c3CCN2C1=O	-0.9	4.5	0.2	2.0	7.1	1.4
COCCN1C=C(C(=O)OC)C(c2ccc(OC)c(OC)c2)C(C(=O)OC)=C1	-161.0	8.7	2.6	-138.6	-3.5	14.4
Fc1ccccc1-c1n[nH]c(=S)n1N=Cc1ccc(OCc2ccccc2)cc1	-6.3	2.2	1.0	-6.0	nt	9.2
COC(=O)c1ccc(NCc2cc(O)ccc2O)cc1O	-4.7	-2.5	2.0	-5.6	9.7	6.2
N#CC(c1ccc([N+](=O)[O-])cc1)C(CC(=O)c1ccccc1)c1ccccc1 (stereo unspecified)	-1.2	-0.5	0.6	2.0	27.9*	-0.9
CCOc1cc(NC(=S)NCCCN2CCOCC2)c(OCC)cc1NC(=O)c1cccs1	-0.3	-5.3	-0.5	4.1	23.5*	7.2
CC1(C)CC(CCNS(=O)(=O)c2ccccc2)(c2ccccc2)CCO1 (stereo unspecified)	3.2	0.5	0.6	0.8	-8.8	-4.4
